Screening data: PubChem BioAssay, The Scripps Research Institute Molecular Screening Center
ASAP1 inh = inhibitors of human ASAP1 ArfGAP activity. Q9ULH1. ASAP1-stimulated ARF1 GTP hydrolysis, GDP FP detection. inhibition, % at 16.5 µM. actives 0.19% (n = 360,000). AID 624377; in the data active means inhibition above about 25%;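 further: 0% = vehicle with enzyme and substrate and 100% = no enzyme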
PLC-beta3 inh = PLC-beta3 (human) inhibition, primary screen | Q01970 | Purified PLC-beta3, fluorogenic substrate, fluorescence | inhibition, % at 12.2 µM | actives 0.18% (n = 370,000) | AID 720704; in the data active means inhibition above about 11%;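 further: 0% = median of compound wells on plate and 100% = full blocker control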
Target sequence (Q01970 whole entry, looked up): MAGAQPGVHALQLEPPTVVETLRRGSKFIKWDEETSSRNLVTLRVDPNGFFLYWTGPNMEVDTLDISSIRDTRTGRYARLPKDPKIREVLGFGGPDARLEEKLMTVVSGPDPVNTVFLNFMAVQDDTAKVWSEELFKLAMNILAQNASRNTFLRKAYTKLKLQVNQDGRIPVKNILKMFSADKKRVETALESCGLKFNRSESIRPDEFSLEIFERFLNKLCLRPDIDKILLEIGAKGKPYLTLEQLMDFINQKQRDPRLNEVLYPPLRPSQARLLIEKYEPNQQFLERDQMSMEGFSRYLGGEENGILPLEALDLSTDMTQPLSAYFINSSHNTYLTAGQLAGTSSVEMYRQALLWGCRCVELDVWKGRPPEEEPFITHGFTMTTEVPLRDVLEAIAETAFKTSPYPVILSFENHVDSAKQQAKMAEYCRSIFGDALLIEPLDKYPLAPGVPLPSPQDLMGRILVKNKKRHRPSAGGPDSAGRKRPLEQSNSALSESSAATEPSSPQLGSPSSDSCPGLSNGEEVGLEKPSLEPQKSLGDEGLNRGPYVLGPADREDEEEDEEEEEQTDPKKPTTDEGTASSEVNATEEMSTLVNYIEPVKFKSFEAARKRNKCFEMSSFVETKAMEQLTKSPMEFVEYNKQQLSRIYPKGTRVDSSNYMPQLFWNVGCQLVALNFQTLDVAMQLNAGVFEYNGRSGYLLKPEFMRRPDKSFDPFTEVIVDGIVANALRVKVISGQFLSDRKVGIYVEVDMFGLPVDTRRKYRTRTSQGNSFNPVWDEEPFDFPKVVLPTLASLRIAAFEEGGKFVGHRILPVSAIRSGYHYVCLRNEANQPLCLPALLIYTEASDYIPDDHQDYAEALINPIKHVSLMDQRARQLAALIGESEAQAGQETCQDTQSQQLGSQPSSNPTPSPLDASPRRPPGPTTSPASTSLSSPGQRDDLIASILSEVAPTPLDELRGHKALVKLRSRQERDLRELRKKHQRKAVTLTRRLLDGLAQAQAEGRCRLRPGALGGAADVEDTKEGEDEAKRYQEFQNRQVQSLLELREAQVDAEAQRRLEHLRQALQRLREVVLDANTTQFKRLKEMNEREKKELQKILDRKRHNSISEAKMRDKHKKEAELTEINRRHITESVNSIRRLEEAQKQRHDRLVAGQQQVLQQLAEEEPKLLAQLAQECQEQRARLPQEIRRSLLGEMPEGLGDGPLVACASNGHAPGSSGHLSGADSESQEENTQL
PLCg1 inh = PLC-gamma1 (human) inhibition, primary screen | P19174 | actives 0.84% (n = 370,000) | AID 720700 | inhibition, % at 12.2 µM | purified PLC-gamma1, fluorogenic substrate, fluorescence
ARFGAP1 inhibitor = inhibits rat ARF GTPase activating protein 1. Q62848. Arfgap1-stimulated ARF1 GTP hydrolysis, GDP FP detection. inhibition, % at 16.5 µM. actives 0.26% (n = 360,000);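 active means inhibition above a per-plate limit, mean inhibition of low control wells plus 3 SD, cut at about 25% in these data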;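 further: 0% = DMSO wells with enzyme and 100% = wells lacking Arfgap1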
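Repeats: one replicate per compound; assay system: rat Arfgap1 catalytic domain, aa 1-136; times: enzyme reaction 120 min at 25 °C after 20 min preincubation; detection: FP of antibody-bound GDP Alexa 633 tracer, ex 620/em 688 nm; benchmarks: high control wells lacking Arfgap1, low control full reaction with DMSO; reagent: human ARF1(Δ1-17)-GTP substrate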
HGIII-sPLA2 inh = Inhibits HGIII-sPLA2 liposome hydrolysis, primary screen; Q9NZ20; QFRET BODIPY PC-A2 liposome hydrolysis, fluorescence; inhibition, % at 12.2 µM; actives 0.56% (n = 370,000); AID 743126;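 active means inhibition above mean plus 3 SD of compounds lying within the high and low control bounds, cut at about 19% in these data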;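 further: 0% = median of test compound wells and 100% = no enzyme DMSO wells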
PLCgamma1 ctr = counter-screen for PLC-beta3 inhibitors: inhibitors of human PLC-gamma1; shares compounds with PLCg1 inh; inhibition, % at 12.3 µM; actives 3.1% (n = 3,300); purified PLC-gamma1, fluorogenic substrate, fluorescence
PLCb3 confirm = confirmation of human PLC-beta3 inhibitors; purified PLC-beta3, fluorogenic substrate fluorescence; actives 1% (n = 3,300); AID 743261; shares compounds with PLCg1 inh; inhibition, % at 12.3 µM; in the data active means inhibition above about 11%
sPLA2 confirm = human GIII-sPLA2 inhibition, confirmation | shares compounds with HGIII-sPLA2 inh | recombinant hGIII-sPLA2, BODIPY PC-A2 QFRET fluorescence | inhibition, % at 12.2 µM | actives 34% (n = 2,000);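 active means mean inhibition across triplicates above the hit cutoff set in the earlier primary screen, cut at about 19% in these data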;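 further: 0% = enzyme with DMSO and 100% = DMSO wells lacking enzyme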
535nm interf = 535nm fluorescence interference, HGIII-sPLA2 counter-screen | BODIPY FL product fluorescence interference, QFRET | inhibition, % at 12.2 µM | AID 743282 | actives 8.5% (n = 2,000) | shares compounds with HGIII-sPLA2 inh;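 active means average inhibition above the solvent-only control mean plus 3 SD, cut at about 6% in these data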;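 further: 0% = DMSO with substrate plus product and 100% = DMSO with substrate alone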
* = called active by the depositor. Sampled rows, rich in hits. Any-hit rate of the full collection: about 1.9%. Unless noted, no stated cut-off is given here; in the data, active means inhibition above about 9.5%; inactive means the rest.

CS/C(=C\[N+](=O)[O-])Nc1ccc(Cl)cc1 was read as ASAP1 inh 10, PLC-beta3 inh 2, PLCg1 inh 11*, ARFGAP1 inhibitor -4, HGIII-sPLA2 inh -6, PLCgamma1 ctr -5 and PLCb3 confirm -4.
Screening O=C(NCc1cccs1)C1CCN(S(=O)(=O)c2cccs2)CC1 returned ASAP1 inh -6, PLC-beta3 inh -2, PLCg1 inh 0, ARFGAP1 inhibitor 9 and HGIII-sPLA2 inh 4.
For O=C(c1cc(O)c(O)c([N+](=O)[O-])c1)c1ccccc1F the results were ASAP1 inh -4, PLC-beta3 inh 3, PLCg1 inh 10.0*, ARFGAP1 inhibitor 1, HGIII-sPLA2 inh 29*, PLCgamma1 ctr -3, PLCb3 confirm -1, sPLA2 confirm 15 and 535nm interf 3.
Screening O=C(c1ccc(C#Cc2ccccc2)cc1)N1CCC(O)CC1 returned PLC-beta3 inh 1, PLCg1 inh 0 and HGIII-sPLA2 inh -6.
CC(=O)Nc1ccc(C=NNc2ccc([N+](=O)[O-])cc2S(=O)(=O)Nc2ccccc2C(=O)O)cc1 was read as ASAP1 inh 5, PLC-beta3 inh -285, PLCg1 inh -207, ARFGAP1 inhibitor 7 and HGIII-sPLA2 inh -24.
Screening C=CCc1cccc(CNc2nc3ccccc3n2C)c1O returned ASAP1 inh 9, PLC-beta3 inh -4, PLCg1 inh 2, ARFGAP1 inhibitor 11 and HGIII-sPLA2 inh -4.
Screening Cc1ccccc1C(=O)NNC(=O)C(=O)N1CCCCC1 returned ASAP1 inh -5, PLC-beta3 inh 3, PLCg1 inh 10*, ARFGAP1 inhibitor 8, HGIII-sPLA2 inh 0, PLCgamma1 ctr -6 and PLCb3 confirm -3.
For COc1cc2cc(-c3ccc(O)cc3O)nc(C)c2cc1OC the results were ASAP1 inh 7, PLC-beta3 inh -6, PLCg1 inh 13*, ARFGAP1 inhibitor 24, HGIII-sPLA2 inh -30, PLCgamma1 ctr -4 and PLCb3 confirm 0.
Screening COc1ccc(Cn2c(NC(=O)c3ccccc3)nc(Cc3ccccc3)c2Cc2ccccc2)cc1 returned PLC-beta3 inh -29, PLCg1 inh -14 and HGIII-sPLA2 inh 10.
`Cc1ccc(C(=O)NCC(=O)NCC(=O)OCC(=O)c2ccc(F)cc2)cc1` gave ASAP1 inh -8, PLC-beta3 inh -11, PLCg1 inh 13*, ARFGAP1 inhibitor 10, HGIII-sPLA2 inh 27*, PLCgamma1 ctr -5, PLCb3 confirm -2, sPLA2 confirm 3 and 535nm interf -11.
`Cn1c(=O)n(Cc2ccccc2)c(=O)c2c1nc1n2CCCN1CCc1ccccc1` gave ASAP1 inh -6, PLC-beta3 inh 1, PLCg1 inh -3, ARFGAP1 inhibitor 6 and HGIII-sPLA2 inh 7.
For O=C1OCc2cc(NS(=O)(=O)c3cccs3)ccc21 the results were ASAP1 inh -5, PLC-beta3 inh -1, PLCg1 inh 10*, ARFGAP1 inhibitor 12, HGIII-sPLA2 inh -3, PLCgamma1 ctr -2 and PLCb3 confirm -6.
Screening CC(c1ccccc1)n1c(-c2ccccc2F)n[nH]c1=S (stereo not given) returned ASAP1 inh 12, PLC-beta3 inh 8, PLCg1 inh 9.9*, ARFGAP1 inhibitor -13, HGIII-sPLA2 inh 24*, PLCgamma1 ctr 5, PLCb3 confirm 2, sPLA2 confirm 8 and 535nm interf -1.
Screening C=CCNC(=S)NNC(=O)c1ccc(C)c(Cl)c1 returned ASAP1 inh -12, PLC-beta3 inh 2, PLCg1 inh 13*, ARFGAP1 inhibitor -4, HGIII-sPLA2 inh 23*, PLCgamma1 ctr -5, PLCb3 confirm 0, sPLA2 confirm 21* and 535nm interf 3.
For NC(Cc1ccc(C(F)(F)F)cc1)c1csc(Nc2cc(Oc3ccccc3)ncn2)n1 (stereo not given) the results were ASAP1 inh 6, PLC-beta3 inh -12, PLCg1 inh 9.7*, ARFGAP1 inhibitor 14, HGIII-sPLA2 inh 25*, PLCgamma1 ctr -4, PLCb3 confirm -2, sPLA2 confirm 13 and 535nm interf -10.
Screening O=[N+]([O-])c1ccc(N=Nc2ccc(O)cc2O)cc1 returned ASAP1 inh -11, PLC-beta3 inh 4, PLCg1 inh 7, ARFGAP1 inhibitor 0 and HGIII-sPLA2 inh 2.
CC(=O)Nc1ccc(-c2ccnc3c2CC(C)(C(=O)NC(C)C)O3)cc1 (stereo not given) was read as ASAP1 inh -3, PLC-beta3 inh -1, PLCg1 inh 12*, ARFGAP1 inhibitor 18, HGIII-sPLA2 inh 21*, PLCgamma1 ctr -8, PLCb3 confirm -1, sPLA2 confirm 2 and 535nm interf -9.
Screening COc1cc2cc(-c3ccc(OC)c(OC)c3C)nc(N)c2cc1OC returned ASAP1 inh -17, PLC-beta3 inh -106, PLCg1 inh -69, ARFGAP1 inhibitor 11 and HGIII-sPLA2 inh -2.
CC(=O)OCCCCCCCCCCC[N+]1(C)CCCCC1 was read as ASAP1 inh 6, PLC-beta3 inh 0, PLCg1 inh -2, ARFGAP1 inhibitor 8 and HGIII-sPLA2 inh 3.
For O=S(=O)(O)c1cc(Cl)cc(N=Nc2ccc(O)cc2O)c1O the results were ASAP1 inh -2, PLC-beta3 inh -6, PLCg1 inh 13*, ARFGAP1 inhibitor -29, HGIII-sPLA2 inh 49*, PLCgamma1 ctr -152, PLCb3 confirm -151, sPLA2 confirm -38 and 535nm interf -15.
`CCOc1cc(N2CCOCC2)c(OCC)cc1NC(=O)c1ccc(OC)cc1` gave ASAP1 inh -17, PLC-beta3 inh -8, PLCg1 inh -2, ARFGAP1 inhibitor 4 and HGIII-sPLA2 inh -1.
C/C(=N\NC(=O)c1ccc(N(C)C)cc1)c1ccc(C)cc1C was read as ASAP1 inh -8, PLC-beta3 inh -18, PLCg1 inh -18, ARFGAP1 inhibitor 4 and HGIII-sPLA2 inh 2.
For c1ccc(-c2cc(-c3nnc4sc(Cc5cccs5)nn34)[nH]n2)cc1 the results were PLC-beta3 inh -1, PLCg1 inh 0 and HGIII-sPLA2 inh -42.
